Bioassay records from PubChem BioAssay.
Kir21 block – inhibitors of mouse Kir2.1 inward-rectifier potassium channel | P35561 | HEK293-Kir2.1, FluxOR thallium flux fluorescence; hits give low values | B-score at 10 µM | actives 0.85% (n = 310,000) | AID 1672;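 active means fluorescence ratio B-score at or below minus 3 SD of library scores, with starting-brightness B-score within 2 SD, cut at about -4.2 in these data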;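 further: channel flux triggered by added potassium and thallium sulfate stimulus; B-score of peak minus minimum fluorescence over baseline after thallium stimulus; more negative B-score means stronger Kir2.1 block with less thallium influx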
hERG protect – compounds protecting human hERG from proarrhythmic drug block; activation (rescue from dofetilide block), less the hit threshold, % at 10 µM; Q12809; CHO-hERG, FluxOR thallium flux, dofetilide IC70 present; AID 1511; actives 0.51% (n = 310,000);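 active means activation above the mean of controls blocked by dofetilide plus 5 SD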;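 further: thallium influx through hERG after potassium depolarization seen as dye fluorescence rise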
Target sequence (Q12809 whole entry, looked up): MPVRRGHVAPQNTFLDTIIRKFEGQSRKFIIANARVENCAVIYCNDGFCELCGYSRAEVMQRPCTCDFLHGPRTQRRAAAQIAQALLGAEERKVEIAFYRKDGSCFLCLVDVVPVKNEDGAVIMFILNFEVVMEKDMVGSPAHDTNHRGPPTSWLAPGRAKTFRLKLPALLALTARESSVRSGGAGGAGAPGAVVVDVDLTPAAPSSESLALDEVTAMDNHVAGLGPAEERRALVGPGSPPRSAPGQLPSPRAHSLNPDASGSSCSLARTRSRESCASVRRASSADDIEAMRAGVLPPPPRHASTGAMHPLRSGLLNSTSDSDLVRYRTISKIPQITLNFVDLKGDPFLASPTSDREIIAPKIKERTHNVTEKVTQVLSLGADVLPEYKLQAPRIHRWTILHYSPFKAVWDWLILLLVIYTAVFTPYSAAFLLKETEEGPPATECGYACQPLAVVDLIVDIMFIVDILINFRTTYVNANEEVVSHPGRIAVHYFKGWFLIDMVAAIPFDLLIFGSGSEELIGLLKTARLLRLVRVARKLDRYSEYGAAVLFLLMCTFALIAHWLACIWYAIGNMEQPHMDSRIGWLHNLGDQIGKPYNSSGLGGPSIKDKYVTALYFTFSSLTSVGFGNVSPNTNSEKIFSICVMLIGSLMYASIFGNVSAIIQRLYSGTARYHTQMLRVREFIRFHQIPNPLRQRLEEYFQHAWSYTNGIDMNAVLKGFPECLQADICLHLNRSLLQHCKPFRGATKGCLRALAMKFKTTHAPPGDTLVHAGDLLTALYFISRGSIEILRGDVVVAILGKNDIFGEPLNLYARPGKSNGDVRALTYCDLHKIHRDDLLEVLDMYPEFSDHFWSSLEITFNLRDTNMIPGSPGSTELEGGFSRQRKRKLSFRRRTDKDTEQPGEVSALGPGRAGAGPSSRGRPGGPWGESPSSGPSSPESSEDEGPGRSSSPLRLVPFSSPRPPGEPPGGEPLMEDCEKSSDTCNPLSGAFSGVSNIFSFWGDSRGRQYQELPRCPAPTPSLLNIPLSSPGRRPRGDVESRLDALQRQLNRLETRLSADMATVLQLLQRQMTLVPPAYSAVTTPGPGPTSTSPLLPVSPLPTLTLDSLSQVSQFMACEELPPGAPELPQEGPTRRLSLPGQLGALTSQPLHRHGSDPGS
KCNK9 block – inhibitors of human KCNK9 two-pore domain potassium channel; Q9NPC2; HEK293 KCNK9, FluxOR thallium flux fluorescence; hits give low values; B-score at 10 µM; actives 1.2% (n = 310,000); AID 488922;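 active means ratio B-score over 3 SD below the library mean, with starting fluorescence within 5 SD of its mean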;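 further: negative B-score means less thallium flux so channel inhibition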
KCNK3 inh – human KCNK3 channel inhibition, primary screen. O14649. B-score at 10 µM. actives 0.84% (n = 340,000). AID 602410. CHO-KCNK3 thallium flux, FluxOR fluorescence; hits give low values;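 active means B-score under library mean minus 4 SD, starting fluorescence ratio at most library mean plus 5 SD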;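 further: more negative B-score means stronger inhibition of thallium flux through KCNK3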
KCNQ1 inh – human KCNQ1 channel inhibition; P51787; CHO-K1 KCNQ1, FluxOR thallium flux fluorescence; hits give high values; B-score at 10 µM; actives 1.3% (n = 310,000);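 active means compounds whose thallium flux B-score, printed positive for inhibition, exceeds three library SD while starting fluorescence stays within three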;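 further: channel opened by potassium depolarization with thallium stimulus after 20 min compound exposure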
KCNQ1 act – human KCNQ1 channel potentiation or activation; P51787; CHO-K1 KCNQ1, thallium flux FluxOR fluorescence; hits give high values; B-score at 10 µM; actives 0.35% (n = 310,000); AID 2648;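 active means fluorescence ratio B-score, a plate-corrected score, at least three library SD, with initial intensity B-score within 5 SD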
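Medium – assay buffer, equal DMSO in all wells · Material – CHO-K1 cell line with stable KCNQ1 potassium channel expression · Signal – kinetic FluxOR thallium fluorescence, 10-s 1-Hz baseline, 110-s post-stimulus read · Compound – single concentration per compound, DMSO matched to controls · Schedule – 37 °C overnight plating, 90-min dark dye load, 20-min compound pretreatment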
KCNK9 block conf – human KCNK9 inhibitor confirmation | shares compounds with KCNK9 block | HEK293 KCNK9 cells, FluxOR thallium flux fluorescence | actives 43% (n = 4,900) | AID 492992 | inhibition, % at 10 µM;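 active means thallium signal inhibited by more than 5 SD of the compound-free buffer control wells, on both duplicate plates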;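 further: 0% = assay buffer control wells without compound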
Kir21 sel – mouse Kir2.1 off-target activity of KCNK9 modulators; actives 4% (n = 4,900); Kir2.1 cells, FluxOR thallium flux fluorescence; shares compounds with KCNK9 block; inhibition, % at 10 µM; AID 492993;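 active means thallium signal drop more than 5 SD beyond the mean of the no-compound control wells, seen in both duplicate plates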;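 further: signal is fluorescence rise after thallium addition divided by baseline fluorescence; plate controls were assay buffer only for no effect and full block by chlorpromazine control for full effect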
HEK293 Tl ctr – second counter-screen for KCNK9 modulators: effect in non-induced cells | shares compounds with KCNK9 block | non-induced KCNK9-HEK293, FluxOR thallium flux | inhibition, % at 10 µM | actives 40% (n = 4,900);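 active means thallium signal drop beyond 5 SD of the untreated control mean, on both duplicate plates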;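 further: plate controls were buffer only IC0 wells for no effect and SID17386958 at its maximal inhibitory level for full effect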
Active calls of the source: *; i = inactive; / = not tested or not shown. Shown are actives, neighbours in structure and some others; about 3.7% of the full set was active somewhere.

SMILES	Kir21 block	hERG protect	KCNK9 block	KCNK3 inh	KCNQ1 inh	KCNQ1 act	KCNK9 block conf	Kir21 sel	HEK293 Tl ctr
CC1=C(C)C(C)=C(C#N)C(=C(C#N)C#N)N1	0.04	-12.6	i	i	i	i	/	/	/
CCC(=O)Nc1ccc(C(=O)CN2C(=O)NC3(CCOc4ccccc43)C2=O)cc1 (stereo not drawn)	/	/	/	i	/	/	/	/	/
O=C(c1cccc(-c2ccccc2F)c1)N1CC[C@@H](N2CCC(O)CC2)[C@H](O)C1	0.46	-11.6	i	i	i	i	/	/	/
Cn1c(N)c(C(=O)CSc2nnc(C3CC3)n2Cc2ccccc2)c(=O)n(C)c1=O	/	/	/	i	/	/	/	/	/
CCC(Sc1ccccn1)C(=O)Nc1cccc([N+](=O)[O-])c1 (stereo not drawn)	-1.5	-12.6	-8.58*	i	i	i	29.5%*	i	26.5%*
O=C(Nc1nc(-c2ccco2)cs1)c1ccccc1	0.71	-16.8	i	i	i	i	/	/	/
Cc1cc(C)c(OC2(c3ccccc3)OC(=O)c3ccccc32)c(C)c1 (stereo not drawn)	1.79	-8.5	-16.9*	i	i	i	69.0%*	i	47.0%*
CN(C)c1ccc(/C=N/OC(=O)Nc2ccccc2Cl)cc1	0.78	-13.0	i	i	i	i	/	/	/
COc1ccc(Nc2c[nH]c(=O)[nH]c2=O)cc1	/	/	/	i	/	/	/	/	/
O=C(Cc1c(Cl)cccc1Cl)N1CCN(S(=O)(=O)c2cccs2)CC1	/	/	/	i	/	/	/	/	/
CCOC(=O)c1ccc(Oc2ccc(C(F)(F)F)cn2)cc1	2.33	-4.5	i	i	i	i	/	/	/
CCOc1ccc(Oc2cc(NC(=O)c3ccco3)cc([N+](=O)[O-])c2)cc1	/	/	/	i	/	/	/	/	/
COc1ccc(F)cc1C(=O)C1CCCN(Cc2c[nH]c3ccccc23)C1 (stereo not drawn)	-2.95	-9.1	i	i	i	i	/	/	/
CSc1cccc(CN2CCC(CCC(=O)NC3CC3)CC2)c1	-0.51	-16.1	i	i	i	i	/	/	/
CCOC(=O)C1CCN(C(=O)COc2ccc3c(C)cc(=O)oc3c2)CC1	1.36	-15.6	i	i	i	i	/	/	/
O=[N+]([O-])c1ccc(Cl)c(NC(=S)N2CCCC2)c1	2.03	-1.6	i	i	i	i	/	/	/
CCCOC(=O)Cn1cnc2scc(-c3ccc(OC)cc3)c2c1=O	0.52	-7.2	i	i	i	i	i	i	i
O=C(O)c1ccc(N2C(=O)CC(N3C(=O)/C(=C/c4ccc(Cl)cc4)SC3=S)C2=O)cc1 (stereo not drawn)	0.58	-8.8	i	i	i	i	i	i	i
CCc1ccc2nc(NC(=O)C3CCN(c4ncnc5sc(C)c(C)c45)CC3)sc2c1	/	/	/	i	/	/	/	/	/
COc1ccc2oc(C(=O)N3CCN(c4ncccn4)CC3)c(C)c2c1	0.24	-12.2	i	i	i	i	/	/	/
Cc1nn(Cc2ccccc2)c(C)c1C(=O)OCC(=O)c1cc(C)n(CC(F)(F)F)c1C	-0.92	-10.3	i	i	i	i	i	i	i
CC(/C=C1\SC(=S)N(C(C(=O)O)c2ccccc2)C1=O)=C\c1ccccc1 (stereo not drawn)	1.45	-18.9	i	i	i	i	i	i	i
Cc1ccc(C)c(NC(=O)C2CCCN(S(=O)(=O)c3cccnc3)C2)c1 (stereo not drawn)	0.69	-7.0	i	i	i	i	/	/	/
Cc1ccc(C(=O)Nc2ccc3c(c2)OCO3)cc1S(=O)(=O)N1CCCC1	-0.53	-4.3	i	i	i	i	/	/	/
Nc1ncnc(N2CCOCC2)n1	/	/	/	i	/	/	/	/	/
SMILES	Kir21 block	hERG protect	KCNK9 block	KCNK3 inh	KCNQ1 inh	KCNQ1 act	KCNK9 block conf	Kir21 sel	HEK293 Tl ctr
CC(NC(=O)CC1CCCCC1)c1ccccc1 (stereo not drawn)	-0.1	-5.0	i	i	i	i	/	/	/
Cn1c(COc2ccc(Cl)cc2Cl)nnc1SCC(=O)NCC1CCCO1 (stereo not drawn)	-0.83	-5.6	i	i	i	i	/	/	/
COc1ccc(OCCSc2nnc(C)n2-c2ccccc2)cc1	-1.18	-6.3	i	i	i	i	i	i	i
COc1cccc(SCc2noc(C(=O)NCCC(C)C)c2C(=O)NCCC(C)C)c1	-0.67	-13.4	i	i	i	i	i	i	i
CC(CC(=O)N(C)CC(=O)Nc1ccc(N2CCOCC2)cc1)c1ccccc1 (stereo not drawn)	-0.01	-7.4	i	i	i	i	/	/	/
COc1ccc(OC)c(NC(=O)c2nc(-c3ccccc3)oc2C)c1	0.42	-6.2	i	i	i	i	/	/	/
CCCCc1cc(O)c(CCCC)c(O)c1	-1.33	-3.2	-11.5*	i	i	i	64.5%*	i	35.5%*
C=C(CN(C)C)C(=O)c1ccc2c(c1)OCO2	/	/	/	i	/	/	/	/	/
CCOc1ccc(NC(=O)COC(=O)COc2cccc3c2OC(C)(C)C3)cc1	-0.77	-10.2	i	i	i	i	/	/	/
CCCCN(CC)c1nc(N)c(C#N)c(CC#N)c1C#N	-0.03	-7.1	-11.3*	i	i	i	33.0%*	i	31.5%*
O=C1c2ccncc2C(=O)N1Cc1cccc(Cl)c1	-0.51	-1.8	i	i	i	i	/	/	/
CC(=O)/C=C(\C)N=Nc1c(O)[nH]c2ccccc12	2.16	-7.5	i	i	i	i	/	/	/
CC(=O)NCCn1c(C)cc2ccccc21	0.21	-8.3	i	i	i	i	/	/	/
CC(C)(C)c1cc(CN2CCN(CCO)CC2)cc(C(C)(C)C)c1O	-0.16	-9.7	i	i	i	i	/	/	/
CCC(C)C(=O)Nc1nc(C)c(-c2csc(Nc3ccccc3OC)n2)s1 (stereo not drawn)	0.56	-13.5	-9.23*	i	i	i	58.5%*	i	27.5%*
